Hits are enriched below; roughly 1.1% of the tested compounds scored in any of these assays.
G6PDH CS: counter-screen for G6PDH assay hits: L. mesenteroides G6PDH inhibition | inhibition, % at 5 µM | 200,000 tested, 0.12% active | Purified L. mesenteroides G6PDH, diaphorase/resazurin coupled fluorescence, 45 min; in the data active = inhibition above about 50%
PMI act hi M6P: increases human PMI activity with near-saturating mannose 6-phosphate | activation factor at 20 µM | 190,000 tested, 0.34% active | coupled PMI enzyme assay, resazurin fluorescence, 20 min; active compounds read high; 1 = untreated enzyme, 0 = substrate-free blank | P34949 | AID 1216;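 active = activation factor of 2 or more at 20 µM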
Target sequence (P34949 whole entry, looked up): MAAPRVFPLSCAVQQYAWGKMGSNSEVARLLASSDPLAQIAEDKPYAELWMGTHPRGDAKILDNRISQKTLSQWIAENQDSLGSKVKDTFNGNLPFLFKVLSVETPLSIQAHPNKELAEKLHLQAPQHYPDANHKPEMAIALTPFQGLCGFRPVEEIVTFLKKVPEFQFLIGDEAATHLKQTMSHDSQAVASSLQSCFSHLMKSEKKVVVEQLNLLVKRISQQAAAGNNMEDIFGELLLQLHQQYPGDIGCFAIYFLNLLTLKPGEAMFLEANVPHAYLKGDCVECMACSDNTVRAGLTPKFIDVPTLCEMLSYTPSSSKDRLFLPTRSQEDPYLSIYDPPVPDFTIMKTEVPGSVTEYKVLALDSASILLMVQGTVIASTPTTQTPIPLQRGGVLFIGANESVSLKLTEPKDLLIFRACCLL
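Test system: human PMI in coupled enzyme assay; Input: PMI at 15 ng/mL final; Medium: HEPES buffer, pH 7.4; Schedule: 20 min incubation at room temperature; Technique: resorufin fluorescence at Ex 544/Em 590 nm; Compound: 20 µM single dose; Probe or stimulus: Near-saturating mannose-6-phosphate, 1.0 mM.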
Diaphorase inh: inhibits diaphorase or chemically oxidizes, flagging diaphorase assay artifacts; inhibition, % at 20 µM; 190,000 tested, 0.69% active; AID 1217; diaphorase resazurin-to-resorufin fluorescence, NADH, 16 min; bacterial (C. kluyveri) enzyme, not human;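 active = primary screen inhibition at 20 µM above a set limit, cut at about 50% in these data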;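 also: plate controls were DMSO with full reaction for no effect and wells lacking NADH for full effect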
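Benchmarks: positive control wells lacking NADH, neutral wells with DMSO only. System: bacterial diaphorase enzyme (C. kluyveri). Input: 0.14 U/mL diaphorase, enzyme working solution. Detection: resorufin fluorescence, excitation 544 nm, emission 590 nm. Times: 16-min room-temperature incubation before reading.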
Diaph act CS: counter-screen for diaphorase-based assays: diaphorase activators and chemical reducers; Diaphorase/resazurin coupled assay, resorufin fluorescence, 16 min; active compounds read high; 1 = vehicle wells, 0 = NADH-free wells; activation factor at 20 µM; 190,000 tested, 0.005% active; AID 1229;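 active = diaphorase activity raised at least twofold by the compound at 20 µM; inactive = activation factor below 2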
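Material: purified diaphorase enzyme from Clostridium kluyveri / Medium: HEPES pH 7.4 buffer with MgCl2 and Tween 20 / Schedule: enzyme reaction of 16 min at room temperature / Measured by: resorufin fluorescence, excitation 544 nm, emission 590 nm / Evaluation: rise in resorufin formation, marking diaphorase activation or chemical reduction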
PMI activator: increases human mannose-6-phosphate isomerase activity; P34949; purified human PMI, coupled resazurin fluorescence, 20 min; active compounds read high; 1 = vehicle control, 0 substrate-free wells; activation factor at 20 µM; 190,000 tested, 0.005% active;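 active = activation factor of 2 or more at 20 µM, relative to plate controls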
* marks the source's active call; other numbers are inactive results.

SMILES	G6PDH CS	PMI act hi M6P	Diaphorase inh	Diaph act CS	PMI activator
COc1cc(NC(=O)CN2C(=O)NC(c3ccccc3)(c3ccccc3)C2=O)c(C)cc1[N+](=O)[O-]	-18	0.9	29	0.7	0.8
COc1ccc(-c2csc(NC(=O)c3ccccc3NS(=O)(=O)c3ccc(F)c(F)c3)n2)cc1	3	0.9	53*	0.5	0.9
CC(Cl)C(=O)c1ccc2c(c1)CCN2C(=O)C1CC1 (stereo not drawn)	6	1.3	62*	0.4	1.3
CC(=O)CCc1c(C)c2cccc(C)c2[nH]c1=O	6	0.9	23	0.8	0.9
CCc1[nH]c(=S)c(C#N)c2c1CCCC2	2	2.2*	18	0.8	1.6
CC(/C=C/c1ccc2c(c1)OCO2)=N/NC(=O)c1ccc(C)nc1	-9	0.9	3	1	1
CCn1c2ccccc2c2nnc(SCc3cc(=O)n4ccsc4n3)nc21	2	0.9	77*	0.2	0.9
Cc1ccc(S(=O)(=O)N(CC(=O)Nc2ccccc2C(=O)O)c2ccc(Cl)cc2)cc1	14	0.8	22	0.8	0.9
O=C(O)C(O)Cc1c[nH]c2ccccc12 (stereo not drawn)	2	1.1	4	1	1.1
CCCCn1c(N)c(C(=S)NC(=O)CC(C)(C)C)c(=O)n(C)c1=O	-6	0.8	62*	0.4	0.8
O=C(/C=C1\NC2(CCCC2)Cc2ccccc21)C(=O)N/N=C/c1ccc(O)c(O)c1	0	0.8	74*	0.3	0.6
O=C(CSc1nnc(-c2ccccc2)n1Cc1ccco1)NCc1ccc2c(c1)OCO2	0	1.1	-2	1	1.1
O=C(COC(=O)CSc1ccc2ccccc2c1Br)NC1CC1	2	1	5	0.9	1
CCOC(=O)c1sc2nc3c(cc2c1N)COC(C)(CC)C3 (stereo not drawn)	-2	1	13	0.9	1
Cc1cc(=O)[nH]c(N=N/C(=N/Nc2ccccc2C)c2ccccc2)n1	5	1.8	5	0.9	1.5
COc1ccccc1/C=C/C=N/n1c(-c2ccc(C)cc2)n[nH]c1=S	-4	1	28	0.7	1
Cc1cccc(C)c1OCC(O)CNC(C)(C)C (stereo not drawn)	5	1	8	0.9	1
N#CC1=C(c2ccc(-c3ccccc3)cc2)COC1=O	0	2.4*	2	1	1.7
Cc1ccc(Nc2c([N+](=O)[O-])ccc3c2=NC2(CCCCC2)N=3)cc1	10	0.5	51*	0.5	0.7
FC(F)(F)c1ccc2c(c1)[nH]c(=S)n2C1CC1	4	1	12	0.9	1
c1ccc2c(c1)CCCN2Cc1nnnn1CC1CCCO1 (stereo not drawn)	8	2.1*	13	0.9	1.5
COc1cccc(C(=O)NC2CC3CCCC(C2)N3CC(=O)Nc2ccccc2)c1 (stereo not drawn)	11	1	58*	0.4	0.8
O=c1[nH]c2cc3c(cc2cc1C(c1nnnn1C1CCCC1)N1CCCc2ccccc21)OCCO3 (stereo not drawn)	10	0.7	21	0.8	0.9
Cc1cccc(Cn2c(C(=O)OC(C)C)cc3c2ccn3C)c1	7	0.8	28	0.7	0.8
O=C1C=C(N(CCO)Cc2ccccc2)c2ccccc2C1=O	54*	0.4	21	0.8	0.6
SMILES	G6PDH CS	PMI act hi M6P	Diaphorase inh	Diaph act CS	PMI activator
COc1ccc(C2CC(c3cccs3)=NN2c2nc(-c3ccccc3)cs2)cc1OC (stereo not drawn)	-22	2.1*	4	1	1.6
Cc1sc(N/N=C/c2cccs2)nc1-c1ccccc1	-32	1.1	9	0.9	0.9
COn1c2c(c3c4nonc4ccc31)CCCC2	47	0.7	34	0.7	0.6
CC(C)c1nc2sc3c(NCc4ccccc4)ncnc3c2c2c1COC(C)(C)C2	-3	1	58*	0.4	1
Cc1c(Br)c(=O)oc2c(Br)c(O)c(O)cc12	26	1.3	75*	0.2	0.9
Fc1cccc(Cl)c1CNc1ccc(N2CCCC2)cc1	22	0.2	79*	0.2	0.1
COc1cc2c(cc1NC(=O)C(C)Sc1ccc(C)cc1)oc1ccccc12 (stereo not drawn)	0	0.8	76*	0.2	0.8
CCOC(=O)N1CCN(Cc2cc(Cl)c3cccnc3c2O)CC1	41	0.4	61*	0.4	0.5
CCn1c(N)nc2c1c(=O)n(C)c(=O)n2C	20	1	-7	1.1	0.9
Cc1cc(O)c(/C=N/Nc2ccc(Cl)cc2)c(=O)o1	7	2.1*	11	0.9	1.3
CCC(=O)c1cn(CC(=O)NCc2cccnc2)c2ccccc12	3	1	6	0.9	1
Cc1noc(NS(=O)(=O)c2ccc(NC(=O)CSc3nc4ccccc4[nH]3)cc2)c1C	0	1	10	0.9	1
Cc1ccc(-c2n[nH]c(=S)n2/N=C/C=C\c2ccccc2[N+](=O)[O-])cc1	-7	0.9	66*	0.3	0.9
CCOC(=O)c1ccc(NC(=S)N2CCN(CCNC3=CC(=O)CC(C)(C)C3)CC2)cc1	4	0.9	18	0.8	0.9
CN1CCN(/N=C/c2nc(-c3ccccc3)n3ccccc23)CC1	-6	0.8	8	0.9	1
CCCCCCCCCCCCCCCC(O)C(N)CO (stereo not drawn)	12	1.2	-128	2.3*	1.2
N#C/C(=C/c1ccc(-c2cc(C(=O)O)cc(C(=O)O)c2)o1)c1nc2ccccc2s1	8	1.1	61*	0.4	1.2
COc1cccc(CNC(=O)C(CCSC)NS(=O)(=O)c2ccc3c(c2)oc(=O)n3C)c1 (stereo not drawn)	-14	0.9	24	0.8	0.9
O=C(N/N=C/c1ccc(-c2cccc([N+](=O)[O-])c2)o1)[C@H]1C[C@@H]1c1ccccc1	4	0.9	24	0.8	1
CCOC(=O)C(Cc1ccc(O)cc1)NC(=O)CNC(=O)C1CCCN1C(=O)OC(C)(C)C (stereo not drawn)	4	1	12	0.9	1.1
O=S(NCc1ccco1)C12CC3CC(CC(C3)C1)C2 (stereo not drawn)	4	2*	24	0.8	1.5
O=C1CC(c2ccccc2)Sc2nc3ccccc3n21 (stereo not drawn)	-2	1	14	0.9	1
NC(=O)Cn1cc(C(=O)COc2ccccc2)c2ccccc21	5	1.1	8	0.9	1
COc1ccccc1NC(=O)CSc1ccc(-c2cccs2)nn1	2	0.9	57*	0.4	0.8
Cc1cc(C(=O)COc2cccnc2[N+](=O)[O-])c(C)n1Cc1cccs1	11	0.4	60*	0.4	0.6
COc1cc([N+](=O)[O-])cc(/C=N/NC(=O)C(C)Nc2cccc3ccccc23)c1O (stereo not drawn)	-16	0.7	70*	0.3	1

Bioassay records from PubChem.
